Measurements taken from ChEMBL document CHEMBL1926564, “Design, synthesis and biological activity of original pyrazolo-pyrido-diazepine, -pyrazine and -oxazine dione derivatives as novel dual Nox4/Nox1 inhibitors” (Bioorg Med Chem, 2011).

Experiments:
NADPH oxidase 4 = target: T1, NADPH oxidase 4 (Homo sapiens, UniProt Q9NPH5); assay: Antagonist activity at human NOX4 expressed in CHO cell membrane coexpressing tetracylin repressor assessed as inhibition of ROS production after 20 mins by cell-free amplex red assay; type: functional; conditions: in the assay text read “HEK293 cell membrane” for “CHO cell membrane”
T1 sequence (Q9NPH5 whole entry): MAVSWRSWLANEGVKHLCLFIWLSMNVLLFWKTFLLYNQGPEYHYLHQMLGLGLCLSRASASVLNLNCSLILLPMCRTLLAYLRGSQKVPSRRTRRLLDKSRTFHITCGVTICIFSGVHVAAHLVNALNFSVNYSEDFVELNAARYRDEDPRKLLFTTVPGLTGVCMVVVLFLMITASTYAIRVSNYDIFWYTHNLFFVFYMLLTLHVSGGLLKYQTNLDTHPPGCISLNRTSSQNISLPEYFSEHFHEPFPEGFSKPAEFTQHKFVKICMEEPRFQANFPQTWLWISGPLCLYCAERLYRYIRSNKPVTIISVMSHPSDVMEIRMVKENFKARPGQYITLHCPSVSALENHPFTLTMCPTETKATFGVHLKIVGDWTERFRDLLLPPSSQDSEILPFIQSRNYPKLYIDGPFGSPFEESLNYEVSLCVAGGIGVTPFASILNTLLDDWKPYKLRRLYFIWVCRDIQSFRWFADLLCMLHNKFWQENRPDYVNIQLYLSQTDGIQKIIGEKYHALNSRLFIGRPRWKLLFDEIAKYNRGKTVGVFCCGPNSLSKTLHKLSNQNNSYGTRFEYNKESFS
Procedure, shortened: (§1)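 Membranes from tetracycline-induced (24 h) Nox-expressing cells or human PMN (Nox2), sucrose-gradient purified; or xanthine oxidase. Incubated in PBS with Amplex Red, HRP and cofactors; NADPH (Nox) or xanthine starts ROS. Compound 1 nM–100 µM, 20 min at 37 °C, plate-reader. Background without membranes or agonist. Ki by Cheng-Prusoff; mean of ≥3 experiments in triplicate.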

NADPH oxidase 2 = target: T2, NADPH oxidase 2 (Homo sapiens, UniProt P04839); assay: Antagonist activity at human NOX2 in human polymorphonuclear cell membrane assessed as inhibition of ROS production after 20 mins by cell-free amplex red assay; type: functional; procedure, shortened: as §1
T2 sequence (P04839 whole entry): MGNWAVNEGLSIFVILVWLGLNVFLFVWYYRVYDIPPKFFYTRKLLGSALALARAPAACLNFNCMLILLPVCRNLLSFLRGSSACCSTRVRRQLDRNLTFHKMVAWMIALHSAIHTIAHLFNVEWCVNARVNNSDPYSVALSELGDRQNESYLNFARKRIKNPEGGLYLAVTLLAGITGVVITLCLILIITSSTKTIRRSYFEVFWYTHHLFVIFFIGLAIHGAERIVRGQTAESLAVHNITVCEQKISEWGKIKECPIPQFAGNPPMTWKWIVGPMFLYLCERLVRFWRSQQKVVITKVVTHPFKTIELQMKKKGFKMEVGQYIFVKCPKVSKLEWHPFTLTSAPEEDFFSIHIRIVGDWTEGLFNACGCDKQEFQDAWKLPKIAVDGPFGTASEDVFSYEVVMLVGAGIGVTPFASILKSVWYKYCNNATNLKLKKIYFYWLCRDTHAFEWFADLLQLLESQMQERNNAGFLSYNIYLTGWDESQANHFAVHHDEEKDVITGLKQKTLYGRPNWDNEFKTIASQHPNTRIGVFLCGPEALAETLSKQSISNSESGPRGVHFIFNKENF

NADPH oxidase 5 = target: T3, NADPH oxidase 5 (Homo sapiens, UniProt Q96PH1); assay: Antagonist activity at human NOX5 assessed as inhibition of ROS production after 20 mins by cell-free amplex red assay; type: functional; procedure, shortened: as §1
T3 sequence (Q96PH1 whole entry): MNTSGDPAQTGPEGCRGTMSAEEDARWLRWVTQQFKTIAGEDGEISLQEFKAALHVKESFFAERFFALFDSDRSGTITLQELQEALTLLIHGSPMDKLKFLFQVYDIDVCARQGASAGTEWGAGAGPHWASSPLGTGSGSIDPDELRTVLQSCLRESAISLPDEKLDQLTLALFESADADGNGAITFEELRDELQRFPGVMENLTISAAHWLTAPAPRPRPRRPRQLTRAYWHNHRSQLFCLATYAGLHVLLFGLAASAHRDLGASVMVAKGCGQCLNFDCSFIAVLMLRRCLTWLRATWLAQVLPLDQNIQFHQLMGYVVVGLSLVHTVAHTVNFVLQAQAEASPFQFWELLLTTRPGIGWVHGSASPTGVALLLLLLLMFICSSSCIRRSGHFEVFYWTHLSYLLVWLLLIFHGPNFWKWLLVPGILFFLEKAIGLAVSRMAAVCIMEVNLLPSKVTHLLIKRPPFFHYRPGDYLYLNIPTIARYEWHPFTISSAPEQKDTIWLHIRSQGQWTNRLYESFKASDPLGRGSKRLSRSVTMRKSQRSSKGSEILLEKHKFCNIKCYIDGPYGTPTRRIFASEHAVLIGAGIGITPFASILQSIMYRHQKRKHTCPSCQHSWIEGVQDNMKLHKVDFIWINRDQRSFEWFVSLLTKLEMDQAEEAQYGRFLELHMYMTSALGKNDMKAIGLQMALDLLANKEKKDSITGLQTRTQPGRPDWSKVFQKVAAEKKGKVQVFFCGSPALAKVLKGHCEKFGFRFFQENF

NADPH oxidase 1 = target: T4, NADPH oxidase 1 (Homo sapiens, UniProt Q9Y5S8); assay: Antagonist activity at human NOX1 expressed in CHO cell membrane coexpressing tetracylin repressor assessed as inhibition of ROS production after 20 mins by cell-free amplex red assay; type: functional; procedure, shortened: as §1
T4 sequence (Q9Y5S8 whole entry): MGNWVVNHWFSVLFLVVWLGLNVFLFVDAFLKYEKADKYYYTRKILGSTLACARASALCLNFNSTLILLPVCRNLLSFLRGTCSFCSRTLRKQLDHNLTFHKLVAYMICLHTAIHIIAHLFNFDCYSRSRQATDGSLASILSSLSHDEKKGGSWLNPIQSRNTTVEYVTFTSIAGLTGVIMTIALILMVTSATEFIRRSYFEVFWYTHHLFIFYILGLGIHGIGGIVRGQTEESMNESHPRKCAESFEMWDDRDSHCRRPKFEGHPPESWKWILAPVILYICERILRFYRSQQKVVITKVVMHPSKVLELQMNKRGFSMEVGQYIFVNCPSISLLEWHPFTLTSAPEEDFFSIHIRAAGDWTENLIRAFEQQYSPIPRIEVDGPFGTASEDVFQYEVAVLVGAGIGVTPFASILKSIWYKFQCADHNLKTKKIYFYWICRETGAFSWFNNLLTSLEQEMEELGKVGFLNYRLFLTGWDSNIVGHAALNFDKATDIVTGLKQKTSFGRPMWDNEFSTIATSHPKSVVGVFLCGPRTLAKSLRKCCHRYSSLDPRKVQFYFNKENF

[1] = Clearance in Sprague-Dawley rat liver microsomes assessed per mg of protein at 0.5 uM; type: ADME, Microsome; conditions: read-out: CLH
Procedure, shortened: (§2)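 Pooled rat (male Sprague Dawley) or human (mixed-sex) liver microsomes at 0.5 mg/mL final, 0.1 M phosphate pH 7.4, compound 0.5 µM final, 0.25% DMSO, 37 °C; 1 mM NADPH starts reaction. Sampled 0–45 min, methanol quench with internal standard, LC/MS-MS; intrinsic clearance from compound loss.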

[2] = Clearance in human liver microsomes assessed per mg of protein at 0.5 uM; type: ADME, Microsome; conditions: read-out: CLH; procedure, shortened: as §2
[3] = Efflux ratio of apparent permeability across human Caco2 cells at 10 uM after 2 hrs; type: ADME, cell-based; conditions: Caco-2
Procedure, shortened: (§3)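 Caco-2 monolayers grown 20 days, TEER >800 ohm·cm². Compound 10 µM final in HBSS pH 6.5 (1% DMSO), dosed apical (A→B) or basolateral (B→A), 2 h at 37 °C; both compartments sampled, LC–MS/MS cassette analysis with 5-point calibration.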

[4] = Lipophilicity, log D of the compound at pH 7.4; type: physicochemical; conditions: buffer
[5] = Apparent permeability across human Caco2 cells at 10 uM after 2 hrs; type: ADME, cell-based; conditions: Caco-2; procedure, shortened: as §3
[6] = Fraction unbound in rat plasma containing 50% plasma protein; type: ADME, cell-free
Procedure, shortened: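 Rat plasma protein binding in 50% plasma; fraction unbound reported.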

Homo sapiens = species: Homo sapiens; assay: Selectivity ratio of Ki for human NOX2 to Ki for human NOX4
Procedure, shortened: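 Ratio of Ki values from the Amplex Red membrane ROS assay (PMN membranes for Nox2, Nox4-overexpressing membranes), NADPH-triggered, 1 nM–100 µM, 20 min at 37 °C; Ki via Cheng-Prusoff.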

Row | Structure (SMILES) | Ki (NADPH oxidase 4) | Ki (NADPH oxidase 2) | Ki (NADPH oxidase 5) | Ki (NADPH oxidase 1) | microsomal CLint at 0.5 µM [1] | microsomal CLint at 0.5 µM [2] | efflux ratio at 2 h, 10 µM [3] | logD [4] | Papp at 2 h, 10 µM [5] | fraction unbound [6] | Ratio Ki (Homo sapiens)
1 | COc1ccccc1-n1[nH]c2cc(=O)n3c(c2c1=O)CN(Cc1ccccc1)CCC3 | 144 nM | 645 nM | 670 nM | 218 nM | – | – | – | – | – | – | –
2 | COc1ccccc1-n1[nH]c2cc(=O)n3c(c2c1=O)CN(Cc1ccccn1)CCC3.Cl | 93 nM | 510 nM | 610 nM | 217 nM | 32.1 µL/min/mg | 15.7 µL/min/mg | 16.8 | 0.33 | 1.4 ×10⁻⁶ cm/s | 0.069 | –
3 | CC(C)(C)OC(=O)N1CCCn2c(c3c(=O)n(-c4ccccc4Cl)[nH]c3cc2=O)C1 | 103 nM | 1280 nM | 590 nM | 148 nM | – | – | – | – | – | – | –
4 | O=c1c2c3n(c(=O)cc2[nH]n1-c1ccccc1Cl)CCCN(Cc1ccc(Cl)cc1)C3 | 103 nM | 1260 nM | 585 nM | 95 nM | 152 µL/min/mg | 77.3 µL/min/mg | – | 2.76 | – | – | –
5 | O=c1c2c3n(c(=O)cc2[nH]n1-c1ccccc1Cl)CCCN(Cc1ccccc1Cl)C3 | 76 nM | 1160 nM | 615 nM | 87 nM | 164 µL/min/mg | 87.1 µL/min/mg | – | 2.76 | – | – | –
6 | O=c1c2c3n(c(=O)cc2[nH]n1-c1ccccc1Cl)CCN(Cc1ccccc1)C3 | 142 nM | 2020 nM | 1420 nM | 398 nM | – | – | – | – | – | – | –
7 | COc1ccc(CN2CCCn3c(c4c(=O)n(-c5ccccc5Cl)[nH]c4cc3=O)C2)cc1 | 116 nM | 780 nM | 690 nM | 184 nM | – | – | – | – | – | – | –
8 | COc1cccc(CN2CCCn3c(c4c(=O)n(-c5ccccc5OC)[nH]c4cc3=O)C2)c1 | 131 nM | 820 nM | 690 nM | 212 nM | – | – | – | – | – | – | –
9 | O=c1c2c3n(c(=O)cc2[nH]n1-c1ccccc1Cl)CCCN(Cc1cccc(Cl)c1)C3 | 101 nM | 1150 nM | 475 nM | 104 nM | 153 µL/min/mg | 81.4 µL/min/mg | – | 2.76 | – | – | –
10 | O=c1c2c3n(c(=O)cc2[nH]n1-c1ccccc1Cl)CCCN(Cc1ccoc1)C3 | 111 nM | 1020 nM | 955 nM | 200 nM | – | – | – | – | – | – | –
11 | Cl.O=c1c2c3n(c(=O)cc2[nH]n1-c1ccccc1Cl)CCCN(Cc1cccnc1)C3 | 94 nM | 1370 nM | 1150 nM | 208 nM | 31.1 µL/min/mg | 21 µL/min/mg | 18.7 | 0.92 | 1 ×10⁻⁶ cm/s | 0.029 | –
12 | COc1cccc(CN2CCCn3c(c4c(=O)n(-c5ccccc5Cl)[nH]c4cc3=O)C2)c1.Cl | 112 nM | 1200 nM | 730 nM | 113 nM | 60.1 µL/min/mg | 35 µL/min/mg | 1.91 | 1.99 | 22.3 ×10⁻⁶ cm/s | 0.901 | –
13 | O=c1c2c3n(c(=O)cc2[nH]n1-c1ccccc1Cl)CCOC3 | 156 nM | 433 nM | 490 nM | 173 nM | – | – | – | – | – | – | –
14 | COc1ccccc1CN1CCCn2c(c3c(=O)n(-c4ccccc4Cl)[nH]c3cc2=O)C1 | 111 nM | 1760 nM | 740 nM | 133 nM | – | – | – | – | – | – | –
15 | O=c1c2c3n(c(=O)cc2[nH]n1-c1ccccc1Cl)CCCNC3 | 87 nM | 365 nM | 360 nM | 119 nM | – | – | – | – | – | – | 4.2
